According to ChEMBL document CHEMBL1143139, “Structure-activity studies on splitomicin derivatives as sirtuin inhibitors and computational prediction of binding mode” (J Med Chem, 2008):
Calls of active or inactive are those of the source. The calls are words filed in the database; no cut-off is given here.

tested on: MCF7; assay: Induction of tubulin hyperacetylation in human MCF7 cells at 10 uM by Western blot; assay type: functional, cell-based
Outline: (§1)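 MCF-7 cells seeded at 500000/well, treated 24 h later with compound or DMSO for 8 h at 37 °C. PBS-washed cells lysed in Tris-HCl pH 7.5, EDTA, NaCl, 0.5% NP-40 plus protease inhibitors. Protein quantified by BCA before Western blotting.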

Row | SMILES | Activity
1 | O=C(CCCCCCC(=O)Nc1ccccc1)NO | Active
2 | NC(=O)[C@H]1CCCCc2c1[nH]c1ccc(Cl)cc21 | Active

target: T1, NAD-dependent protein deacetylase sirtuin-2 (Homo sapiens, UniProt Q8IXJ6); assay: Inhibition of human recombinant Sirt2 expressed in Escherichia coli BL21 by fluorescent deacetylase assay
T1 sequence (Q8IXJ6 whole entry): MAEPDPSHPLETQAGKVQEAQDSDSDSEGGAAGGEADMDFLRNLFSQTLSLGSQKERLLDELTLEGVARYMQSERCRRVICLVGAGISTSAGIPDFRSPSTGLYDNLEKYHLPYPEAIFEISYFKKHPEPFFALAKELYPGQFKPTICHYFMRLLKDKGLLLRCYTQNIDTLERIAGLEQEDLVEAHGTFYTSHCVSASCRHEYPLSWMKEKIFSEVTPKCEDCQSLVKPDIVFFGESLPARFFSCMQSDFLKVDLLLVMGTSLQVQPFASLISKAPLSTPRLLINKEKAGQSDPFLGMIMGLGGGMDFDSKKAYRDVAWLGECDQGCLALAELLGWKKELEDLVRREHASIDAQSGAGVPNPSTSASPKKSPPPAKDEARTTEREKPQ

Row | IC50 [µM] | SMILES
3 | 3.1 | Cc1ccc2c3c(ccc2c1)OC(=O)CC3c1cccc(C#N)c1 (stereo not drawn)
4 | 19.7 | O=C1CC(c2ccc(F)c(F)c2)c2c(ccc3cc(Br)ccc23)O1 (stereo not drawn)
5 | 3.2 | O=C1CC(c2cccc(F)c2)c2c(ccc3cc(Br)ccc23)O1 (stereo not drawn)
6 | 10.6 | Cc1ccc2c3c(ccc2c1)OC(=O)CC3c1ccccc1 (stereo not drawn)
7 | 2.3 | Cc1ccc(C2CC(=O)Oc3ccc4cc(Br)ccc4c32)cc1Cl (stereo not drawn)
8 | 5.2 | O=C1CC(c2ccccc2)c2c(ccc3cc(Br)ccc23)O1 (stereo not drawn)
9 | 19.5 | O=C1CC(c2ccccc2)c2c(ccc3cc(I)ccc23)O1 (stereo not drawn)
10 | 6.4 | O=C1CC(c2ccccc2)c2c(ccc3cc(Br)ccc23)N1 (stereo not drawn)
11 | 4.4 | Cc1cccc(C2CC(=O)Oc3ccc4cc(C)ccc4c32)c1 (stereo not drawn)
12 | 10.1 | O=C1CC(c2cccc(Br)c2)c2c(ccc3cc(Br)ccc23)O1 (stereo not drawn)
13 | 20 | Cc1ccc2c3c(ccc2c1)OC(=O)CC3c1cccc(C(N)=O)c1 (stereo not drawn)
14 | 5.4 | COc1ccc(C2CC(=O)Oc3ccc4cc(Br)ccc4c32)cc1 (stereo not drawn)
15 | 1 | Cc1ccc([C@H]2CC(=O)Oc3ccc4cc(C)ccc4c32)cc1
16 | 9.8 | Cc1ccc2c3c(ccc2c1)OC(=O)CC3c1cccc(Br)c1 (stereo not drawn)
17 | 2 | Cc1ccc(C2CC(=O)Oc3ccc4cc(Br)ccc4c32)cc1F (stereo not drawn)
18 | 1.5 | Cc1ccc(C2CC(=O)Oc3ccc4cc(C)ccc4c32)cc1 (stereo not drawn)
19 | 3.4 | Cc1ccc2c3c(ccc2c1)OC(=O)C[C@@H]3c1ccccc1
20 | 1.5 | Cc1ccc(C2CC(=O)Oc3ccc4cc(Br)ccc4c32)cc1 (stereo not drawn)
21 | 2.3 | COc1cccc(C2CC(=O)Oc3ccc4cc(Br)ccc4c32)c1 (stereo not drawn)
22 | 7.9 | O=C1CC(c2ccc(F)cc2)c2c(ccc3cc(Br)ccc23)O1 (stereo not drawn)
23 | 3.4 | Cc1ccc2c3c(ccc2c1)OC(=O)CC3c1ccc(C)c(F)c1 (stereo not drawn)

target: T2, NAD-dependent protein deacetylase sirtuin-2 (Homo sapiens) (UniProt Q8IXJ6); assay: Inhibition of human recombinant Sirt2 expressed in Escherichia coli BL21 at 100 uM by fluorescent deacetylase assay
T2 sequence (whole entry): T1 sequence (Q8IXJ6 whole entry)
Outline: (§2)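 Full-length human Sirt2, N-terminal His6 tag, expressed in E. coli BL21 (IPTG 0.1 mM, 2 h). 60 µL reaction with fluorescent acetyl-lysine substrate ZMAL 10.5 µM, NAD+ 500 µM, inhibitor from DMSO stock, 4 h at 37 °C. Deacetylated product developed by tryptic digest; fluorescence at ex 390/em 460 nm. Inhibition calculated versus no-inhibitor control; at least duplicate.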

Row | inhibition [%] | SMILES
24 | 41.8 | Cc1ccc2c3c(ccc2c1)OC(=O)C[C@H]3c1ccccc1
25 | 35.1 | Cc1ccc([C@@H]2CC(=O)Oc3ccc4cc(C)ccc4c32)cc1

tested on: MCF7; assay: Antiproliferative activity against human MCF7 cells by MTT assay; assay type: functional
Outline: (§3)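 MCF-7 cells in RPMI-1640 with 10% FBS, L-glutamine and penicillin/streptomycin at 37 °C, 5% CO2; 5000 cells/well, compound or DMSO vehicle added 24 h after seeding, then 72 h exposure.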

Row | GI50 [µM] | SMILES
26 | 84 | Cc1ccc([C@H]2CC(=O)Oc3ccc4cc(C)ccc4c32)cc1
27 | 99 | Cc1ccc(C2CC(=O)Oc3ccc4cc(C)ccc4c32)cc1 (stereo not drawn)
28 | 43 | Cc1ccc(C2CC(=O)Oc3ccc4cc(Br)ccc4c32)cc1 (stereo not drawn)

tested on: MCF7; assay: Growth inhibition of human MCF7 cells at 500 uM by MTT assay; assay type: functional; outline: as §3

Row | SMILES | Inhibition [%]
29 | Cc1ccc2c3c(ccc2c1)OC(=O)CC3c1cccc(C(N)=O)c1 (stereo not drawn) | 64
30 | O=C1CC(c2ccccc2)c2c(ccc3cc(-c4ccccc4)ccc23)O1 (stereo not drawn) | 57
31 | Cc1ccc([C@@H]2CC(=O)Oc3ccc4cc(C)ccc4c32)cc1 | 74

tested on: MCF7; assay: Induction of tubulin hyperacetylation in human MCF7 cells at 100 uM by Western blot; assay type: functional, cell-based; outline: as §1

Row | SMILES | Activity
32 | Cc1ccc([C@H]2CC(=O)Oc3ccc4cc(C)ccc4c32)cc1 | Active
33 | Cc1ccc(C2CC(=O)Oc3ccc4cc(Br)ccc4c32)cc1 (stereo not drawn) | Active

target: T2, NAD-dependent protein deacetylase sirtuin-2 (Homo sapiens); assay: Inhibition of human recombinant Sirt2 expressed in Escherichia coli BL21 at 20 uM by fluorescent deacetylase assay; outline: as §2

Row | inhibition [%] | Activity | SMILES
34 | 28.3 | – | Cc1ccc2c3c(ccc2c1)OC(=O)CC3c1ccc(-c2ccccc2)cc1 (stereo not drawn)
35 | 28.5 | – | O=C1CC(c2ccc(Cl)cc2)c2c(ccc3cc(Br)ccc23)O1 (stereo not drawn)
36 | 17.4 | – | COc1ccccc1C1CC(=O)Oc2ccc3cc(Br)ccc3c21 (stereo not drawn)
37 | 17.1 | – | CC(=O)Nc1cccc(C2CC(=O)Oc3ccc4cc(C)ccc4c32)c1 (stereo not drawn)
38 | – | inactive | O=C1CCc2c(ccc3cc(Br)ccc23)O1
39 | 46.8 | – | CC(C)(C)c1ccc(C2CC(=O)Oc3ccc4cc(Br)ccc4c32)cc1 (stereo not drawn)
40 | 21.8 | – | O=C1CC(c2ccccc2)c2c(ccc3cc(O)ccc23)O1 (stereo not drawn)
41 | 42.3 | – | O=C1CC(c2ccc(Cl)c(Cl)c2)c2c(ccc3cc(Br)ccc23)O1 (stereo not drawn)
42 | 24 | – | CC(=O)c1ccc2c3c(ccc2c1)OC(=O)CC3c1ccccc1 (stereo not drawn)
43 | 18.4 | – | O=C1CC(c2ccccc2)c2c(ccc3cc(-c4cccnc4)ccc23)O1 (stereo not drawn)
44 | 15.4 | – | Cc1ccc2c3c(ccc2c1)OC(=O)CC3c1cccc(O)c1 (stereo not drawn)
45 | 22.2 | – | CC(=O)Nc1cccc(-c2ccc3c4c(ccc3c2)OC(=O)CC4c2ccccc2)c1 (stereo not drawn)
46 | 20.6 | – | O=C1CC(c2ccccc2)c2c(ccc3cc(-c4ccc(-c5ccccc5)cc4)ccc23)O1 (stereo not drawn)
47 | – | inactive | O=C1CC(c2cccnc2)c2c(ccc3ccccc23)N1 (stereo not drawn)
48 | 6.3 | – | COc1cc(C2CC(=O)Oc3ccc4cc(Br)ccc4c32)ccc1C (stereo not drawn)
49 | 37.5 | – | O=C1CC(c2ccccc2)c2c(ccc3cc(-c4cccc(O)c4)ccc23)O1 (stereo not drawn)
50 | 15.1 | – | O=C1CC(c2ccccc2)c2c(ccc3cc(-c4ccc5ccccc5c4)ccc23)O1 (stereo not drawn)
51 | 9.2 | – | COc1cc(C2CC(=O)Oc3ccc4cc(C)ccc4c32)ccc1C (stereo not drawn)
52 | 26.7 | – | Cc1ccc2c3c(ccc2c1)OC(=O)CC3c1ccc(Cl)cc1 (stereo not drawn)

target: T2, NAD-dependent protein deacetylase sirtuin-2 (Homo sapiens); assay: Inhibition of human recombinant Sirt2 expressed in Escherichia coli BL21 at 40 uM by fluorescent deacetylase assay; outline: as §2

Row | inhibition [%] | Activity | SMILES
53 | 16.9 | – | O=C1CC(c2ccc(F)cc2)c2c(ccc3ccccc23)N1 (stereo not drawn)
54 | – | inactive | COc1ccc2ccc3c(c2c1)C(c1ccccc1)CC(=O)O3 (stereo not drawn)
55 | 25.9 | – | N#Cc1ccc2c3c(ccc2c1)OC(=O)CC3c1ccccc1 (stereo not drawn)
56 | 21.1 | – | O=C1CC(Cc2ccccc2)c2c(ccc3cc(Br)ccc23)O1 (stereo not drawn)
57 | 9.6 | – | O=C1CC(c2ccccc2)c2c(cc(Br)c3cc(Br)ccc23)O1 (stereo not drawn)
58 | 31.5 | – | O=C1CC(c2ccccc2)c2c(ccc3ccccc23)N1 (stereo not drawn)
59 | 49.1 | – | O=C1CC(c2ccccc2)c2c(ccc3ccccc23)O1 (stereo not drawn)
60 | 4.2 | – | O=C1CC(c2ccc(-c3ccccc3)cc2)c2c(ccc3ccccc23)N1 (stereo not drawn)
61 | 26.2 | – | O=C1CC(c2ccccc2)c2c(ccc3cc(-c4ccccc4)ccc23)O1 (stereo not drawn)
62 | 25.6 | – | CCc1ccc2c3c(ccc2c1)OC(=O)CC3c1ccccc1 (stereo not drawn)
63 | – | inactive | NC(=O)c1ccc2c3c(ccc2c1)OC(=O)CC3c1ccccc1 (stereo not drawn)
